The subject of data set [1] is Mus musculus. Kind of data set: Toxicity after intraperitoneal injection into mice by using toxicity screen test after 0.5 hr. Type of data set: organism-based. The settings on record: in vivo, ip. The procedure, abridged:
(§1)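 Mice injected intraperitoneally at 30, 100 and 300 mg/kg and examined 0.5 and 4 h afterwards. Each entry is the minimum dose giving activity (MES protection, scPTZ protection, or rotorod failure for neurotoxicity) in half or more of the mice. Activity is called absent if nothing occurs at 300 mg/kg.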

Data set [2] concerns Rattus norvegicus. Kind of data set: Anticonvulsant activity after oral administration into rats. Type of data set: functional. Set-up: concentration or dose not given beside the values.
Data set [3] deals with Mus musculus. Kind of data set: Anticonvulsant activity after intraperitoneal injection into mice measured in a maximal electroshock scree (MES) screen. Type of data set: functional.
The test system of data set [4] is Rattus norvegicus. Kind of data set: Compound was tested for anticonvulsant activity after Oral Administration into Rats by using MES screen test after 2h,dose 12.5 mg/kg; number of rats out of four which were protected. Type of data set: functional. The procedure, abridged:
(§2)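 Rats received the compound orally. […] Rats were tested in the MES screen at 0.25, 0.5, 1, 2 and 4 h. Each value is the number of rats protected out of 4. The test followed NINDS procedures.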

Data set [5] deals with Mus musculus. Kind of data set: Anticonvulsant activity after intraperitoneal injection into mice by using scPTZ screen after 0.5 hr. Type of data set: functional.
In data set [6] the test system is Mus musculus. Kind of data set: Compound was tested for toxicity after intraperitoneal injection into mice by using toxicity screen test after 4 hr. The data set is classed as organism-based. The following applies: in vivo, ip. The procedure, abridged:
as §1

The test system of data set [7] is Rattus norvegicus. Kind of data set: Compound was tested for anticonvulsant activity after Oral Administration into Rats by using MES screen test after 0.25h,dose 12.5 mg/kg; No activity was demonstarted. Set-up: dose 12.5 mg/kg. The data set is classed as functional, organism-based. The procedure, abridged:
as §2

Data set [8] has as its system Mus musculus. Kind of data set: Anticonvulsant activity after intraperitoneal injection into mice by using MES screen test after 0.5 hr. The data set is classed as functional.
Data set [9] relates to Rattus norvegicus. Kind of data set: Compound was tested for anticonvulsant activity after Oral Administration into Rats by using MES screen test after 4h,dose 12.5 mg/kg; number of rats out of four which were protected. The data set is classed as functional. The procedure, abridged: as §2
For data set [10], the system named is Mus musculus. Kind of data set: Anticonvulsant activity after intraperitoneal injection into mice by using scPTZ screen test after 4 hr. Type of data set: functional.
In data set [11] the test system is Rattus norvegicus. Kind of data set: Compound was tested for anticonvulsant activity after Oral Administration into Rats by using MES screen test after 1h,dose 12.5 mg/kg; number of rats out of four which were protected. Type of data set: functional. The procedure, abridged: as §2
Data set [12] deals with Rattus norvegicus. Kind of data set: Compound was tested for anticonvulsant activity after Oral Administration into Rats by using MES screen test after 0.25h,dose 50 mg/kg; number of rats out of four which were protected. Type of data set: functional. The procedure, abridged: as §2
Data set [13] concerns Rattus norvegicus. Kind of data set: Compound was tested for anticonvulsant activity after Oral Administration into Rats by using MES screen test after 4h,dose 50 mg/kg; number of rats out of four which were protected. Type of data set: functional. The procedure, abridged:
as §2

Data set [14] relates to Rattus norvegicus. Kind of data set: Compound was tested for anticonvulsant activity after Oral Administration into Rats by using MES screen test after 2h,dose 50 mg/kg; number of rats out of four which were protected. The data set is classed as functional. The procedure, abridged:
as §2

For data set [15], the system named is Rattus norvegicus. Kind of data set: Compound was tested for anticonvulsant activity after Oral Administration into Rats by using MES screen test after 0.5h,dose 50 mg/kg; number of rats out of four which were protected. Type of data set: functional. The method, boiled down:
as §2

Data set [16] concerns Rattus norvegicus. Kind of data set: Compound was tested for anticonvulsant activity after Oral Administration into Rats by using MES screen test after 1h,dose 50 mg/kg; number of rats out of four which were protected. The data set is classed as functional. The method, boiled down: as §2
The subject of data set [17] is Rattus norvegicus. Kind of data set: Compound was tested for anticonvulsant activity after Oral Administration into Rats by using MES screen test after 0.25h,dose 12.5 mg/kg; number of rats out of four which were protected. Type of data set: functional. The procedure, abridged:
as §2

`CCCCCCCOc1ccc(Oc2ccc(/C=N/NC(N)=O)cc2)cc1` registered a Dose with Mus musculus [1] of 300 mg/kg.
With `N=C(S)N/N=C/c1ccc(Oc2ccc(F)cc2)cc1`, the Dose in the data set on Mus musculus [1] was 100 mg/kg; in the data set on Mus musculus [3], 30 mg/kg; with Mus musculus [5] it was 30 mg/kg; with Mus musculus [6], 30 mg/kg; in the data set with Mus musculus [8] it was 30 mg/kg; in the data set with Mus musculus [10], 30 mg/kg. Further, the Activity in the data set with Rattus norvegicus [2] was 2; with Rattus norvegicus [4], 3; in the data set with Rattus norvegicus [7], “No activity”; with Rattus norvegicus [9] it was 1; in the data set with Rattus norvegicus [11] it was 2.
In the data set with Mus musculus [6], `CC/C(=N/NC(N)=O)c1ccccc1Oc1ccc(Br)cc1` had a Dose of 300 mg/kg.
Turning to `NC(=O)C(=O)N/N=C/c1ccc(Oc2ccc(F)cc2)cc1`, the Dose with Mus musculus [1] and in the data set on Mus musculus [6] was 300 mg/kg in each case.
Regarding `Cc1ccc(Oc2ccc(/C=N/NC(N)=O)cc2)cc1C`, the Activity with Rattus norvegicus [2] is 2; with Rattus norvegicus [4], 4; in the data set with Rattus norvegicus [7], “No activity”; with Rattus norvegicus [9] it was 4; with Rattus norvegicus [11], 4. The Dose in the data set on Mus musculus [3] was 30 mg/kg; in the data set on Mus musculus [5], 300 mg/kg; in the data set with Mus musculus [6] it was 300 mg/kg; in the data set on Mus musculus [8], 100 mg/kg.
Take `NC(=O)N/N=C/c1ccc(Oc2ccccc2Cl)cc1`: the Activity with Rattus norvegicus [12] is given as 3; in the data set with Rattus norvegicus [13] it was 4; with Rattus norvegicus [14], 4; in the data set with Rattus norvegicus [15] it was 4; in the data set with Rattus norvegicus [16] it was 4. Also, the Dose with Mus musculus [1] worked out at 300 mg/kg; in the data set on Mus musculus [3], 30 mg/kg; with Mus musculus [5], 100 mg/kg; in the data set on Mus musculus [8] it was 30 mg/kg; in the data set with Mus musculus [10], 300 mg/kg.
Take `Cc1cc(Oc2ccc(/C=N/NC(N)=O)cc2)ccc1F`: the Dose was 300 mg/kg in the data set with Mus musculus [1], 30 mg/kg with Mus musculus [3] and 30 mg/kg with Mus musculus [8]. Moreover, the Activity was determined as 4 in the data set with Rattus norvegicus [2]; 4 with Rattus norvegicus [4]; 2 in the data set on Rattus norvegicus [17]; 4 with Rattus norvegicus [9]; 4 with Rattus norvegicus [11].
For the compound `CCCCCCCCc1ccc(Oc2ccc(/C=N/NC(N)=O)cc2)cc1`, the Dose in the data set with Mus musculus [3] came to 300 mg/kg.
With `N=C(S)N/N=C/c1ccc(Sc2ccc(F)cc2)cc1`, the Activity with Rattus norvegicus [2] was 1; in the data set with Rattus norvegicus [4], 1; with Rattus norvegicus [7], “No activity”; in the data set with Rattus norvegicus [9] it was 1; with Rattus norvegicus [11] it was 2. Moreover, the Dose in the data set with Mus musculus [3], with Mus musculus [5], in the data set on Mus musculus [6], with Mus musculus [8] and with Mus musculus [10] was 100 mg/kg throughout.
With `CCCc1ccccc1Oc1ccc(/C=N/NC(N)=O)cc1`, the Dose came out at 300 mg/kg in the data set on Mus musculus [1], 30 mg/kg with Mus musculus [3] and 100 mg/kg in the data set with Mus musculus [8]. Further, the Activity in the data set on Rattus norvegicus [2] stood at 3; with Rattus norvegicus [4], 4; in the data set with Rattus norvegicus [17], 3; in the data set on Rattus norvegicus [9] it was 4; with Rattus norvegicus [11], 4.
As to `C/C(=N/NC(N)=O)c1ccccc1Oc1ccc(Cl)cc1`, the Dose in the data set with Mus musculus [1], in the data set on Mus musculus [3], with Mus musculus [5], in the data set on Mus musculus [6], in the data set with Mus musculus [8] and in the data set with Mus musculus [10] was 300 mg/kg throughout.
On to `O=CN/N=C/c1ccc(Oc2ccc(F)cc2)cc1`, for which the Dose in the data set with Mus musculus [3], in the data set on Mus musculus [6], in the data set on Mus musculus [8] and in the data set on Mus musculus [10] was 300 mg/kg each time.
Consider `NC(=O)N/N=C\c1ccc(Oc2cccc(F)c2)cc1`, for which the Activity with Rattus norvegicus [12], in the data set with Rattus norvegicus [13], in the data set on Rattus norvegicus [14], in the data set on Rattus norvegicus [15] and with Rattus norvegicus [16] was 4 in each case. For the same compound, the Dose in the data set on Mus musculus [1] came out at 300 mg/kg; in the data set on Mus musculus [3] it was 300 mg/kg; in the data set with Mus musculus [5] it was 100 mg/kg; in the data set on Mus musculus [6] it was 300 mg/kg; in the data set on Mus musculus [8], 30 mg/kg.
Take `Cc1cc(Oc2ccc(/C=N/NC(N)=O)cc2)ccc1Cl`: the Dose in the data set with Mus musculus [1] was 300 mg/kg; in the data set with Mus musculus [3] it was 30 mg/kg; in the data set on Mus musculus [5], 300 mg/kg; in the data set on Mus musculus [6], 100 mg/kg; in the data set on Mus musculus [8], 30 mg/kg. For the same compound, the Activity with Rattus norvegicus [2] is 4; with Rattus norvegicus [4], 4; in the data set with Rattus norvegicus [17], 1; in the data set with Rattus norvegicus [9], 4; in the data set on Rattus norvegicus [11], 4.
Take `C/C(=N/NC(N)=O)c1ccccc1Oc1ccc(Br)cc1`: the Dose in the data set on Mus musculus [1] was 300 mg/kg.
Turning to `Cc1cc(I)ccc1Oc1ccc(/C=N/NC(N)=O)cc1`, the Dose in the data set on Mus musculus [1] was 300 mg/kg; in the data set with Mus musculus [3] it was 30 mg/kg; with Mus musculus [6], 100 mg/kg; in the data set with Mus musculus [8], 30 mg/kg. Besides, the Activity in the data set with Rattus norvegicus [2] amounted to 4; in the data set on Rattus norvegicus [4], 4; in the data set with Rattus norvegicus [17], 2; in the data set on Rattus norvegicus [9] it was 4; in the data set on Rattus norvegicus [11] it was 4.
On to `Cc1cc(Cl)ccc1Oc1ccc(/C=N/NC(N)=O)cc1`, for which the Dose in the data set on Mus musculus [1] stood at 300 mg/kg; in the data set with Mus musculus [3], 30 mg/kg; in the data set on Mus musculus [5] it was 30 mg/kg; in the data set with Mus musculus [6], 100 mg/kg; in the data set with Mus musculus [8], 30 mg/kg; with Mus musculus [10] it was 30 mg/kg. Further, the Activity with Rattus norvegicus [2] is 3; with Rattus norvegicus [4], 4; in the data set with Rattus norvegicus [7], “No activity”; in the data set on Rattus norvegicus [9], 4; in the data set with Rattus norvegicus [11] it was 4.
With `NC(=O)N/N=C\c1ccc(S(=O)(=O)c2ccccc2)cc1`, the Dose in the data set on Mus musculus [3] stood at 300 mg/kg.
As to `NC(=O)N/N=C/c1ccc(Oc2ccc(F)cc2F)cc1`, the Activity in the data set on Rattus norvegicus [12] is reported as 3; with Rattus norvegicus [13] it was 4; in the data set on Rattus norvegicus [14], 4; in the data set on Rattus norvegicus [15], 4; with Rattus norvegicus [16] it was 4. The Dose in the data set with Mus musculus [3] turned out to be 30 mg/kg; in the data set on Mus musculus [5], 100 mg/kg; in the data set with Mus musculus [8], 30 mg/kg.
As for `NC(=O)N/N=C/c1ccc(Oc2ccc(I)cc2)cc1`, the Activity in the data set with Rattus norvegicus [12] is on record as 3; in the data set on Rattus norvegicus [13], 4; in the data set on Rattus norvegicus [14] it was 4; with Rattus norvegicus [15] it was 4; in the data set on Rattus norvegicus [16], 4. The Dose is 300 mg/kg in the data set with Mus musculus [1]; 30 mg/kg in the data set with Mus musculus [3]; 100 mg/kg with Mus musculus [5]; 100 mg/kg in the data set with Mus musculus [6]; 30 mg/kg with Mus musculus [8]; 300 mg/kg with Mus musculus [10].
For `C/C(=N/NC(N)=O)c1ccccc1Oc1ccccc1`, the Dose in the data set with Mus musculus [1], with Mus musculus [5] and in the data set with Mus musculus [8] was 300 mg/kg throughout.
For the compound `NC(=O)N/N=C/c1ccc(Oc2ccc(F)cc2Br)cc1`, the Activity with Rattus norvegicus [12], in the data set with Rattus norvegicus [13], in the data set with Rattus norvegicus [14], in the data set with Rattus norvegicus [15] and in the data set with Rattus norvegicus [16] was 4 throughout. For the same compound, the Dose in the data set on Mus musculus [1] came to 300 mg/kg; with Mus musculus [3] it was 100 mg/kg; in the data set with Mus musculus [5] it was 300 mg/kg; in the data set with Mus musculus [6] it was 300 mg/kg; in the data set on Mus musculus [8], 100 mg/kg.
As for `CC/C(=N/NC(N)=O)c1ccccc1Oc1ccc(Cl)cc1`, the Dose with Mus musculus [3] and in the data set on Mus musculus [8] was 300 mg/kg throughout.
As to `NC(=O)N/N=C/c1ccc(Oc2ccc(Cl)cc2)cc1`, the Activity in the data set with Rattus norvegicus [12], in the data set with Rattus norvegicus [13], in the data set on Rattus norvegicus [14], with Rattus norvegicus [15] and with Rattus norvegicus [16] was 4 in each case. Besides, the Dose in the data set on Mus musculus [1] is 300 mg/kg; in the data set on Mus musculus [3], 30 mg/kg; with Mus musculus [5], 30 mg/kg; in the data set on Mus musculus [6], 30 mg/kg; in the data set with Mus musculus [8] it was 30 mg/kg.

Source of the values: ChEMBL document CHEMBL1129428 (J Med Chem, 1996).
